# Assay results: ChEMBL document CHEMBL4411266, “Triterpenoid Hydroxamates as HIF Prolyl Hydrolase Inhibitors” (J Nat Prod, 2018)
# Calls of active or inactive are those of the source. The calls are words filed in the database; no cut-off is given here.
# Tests used:
# [1] = target: T1, Hypoxia-inducible factor prolyl hydroxylase (Homo sapiens, UniProt Q96KS0+Q9NXG6+Q9GZT9+Q9H6Z9); test: Inhibition of PHD (unknown origin) expressed in mouse NIH/3T3 cells harboring HRE-driven luciferase gene assessed as transactivation of HIF1alpha after 6 hrs by luciferase reporter gene assay; type: cell-based
# T1 sequence (Q96KS0 whole entry, looked up): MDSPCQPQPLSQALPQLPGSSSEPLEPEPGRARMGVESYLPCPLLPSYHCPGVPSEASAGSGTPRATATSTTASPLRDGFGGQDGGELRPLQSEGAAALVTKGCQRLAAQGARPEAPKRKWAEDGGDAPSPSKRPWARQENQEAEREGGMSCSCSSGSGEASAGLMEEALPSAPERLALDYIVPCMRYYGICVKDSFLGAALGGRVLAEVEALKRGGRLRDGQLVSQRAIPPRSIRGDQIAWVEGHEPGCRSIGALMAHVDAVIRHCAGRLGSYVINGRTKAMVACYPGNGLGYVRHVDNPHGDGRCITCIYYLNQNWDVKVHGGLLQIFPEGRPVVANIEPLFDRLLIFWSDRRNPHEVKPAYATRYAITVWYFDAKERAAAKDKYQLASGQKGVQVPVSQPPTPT
# T1 sequence (Q9GZT9 whole entry, looked up): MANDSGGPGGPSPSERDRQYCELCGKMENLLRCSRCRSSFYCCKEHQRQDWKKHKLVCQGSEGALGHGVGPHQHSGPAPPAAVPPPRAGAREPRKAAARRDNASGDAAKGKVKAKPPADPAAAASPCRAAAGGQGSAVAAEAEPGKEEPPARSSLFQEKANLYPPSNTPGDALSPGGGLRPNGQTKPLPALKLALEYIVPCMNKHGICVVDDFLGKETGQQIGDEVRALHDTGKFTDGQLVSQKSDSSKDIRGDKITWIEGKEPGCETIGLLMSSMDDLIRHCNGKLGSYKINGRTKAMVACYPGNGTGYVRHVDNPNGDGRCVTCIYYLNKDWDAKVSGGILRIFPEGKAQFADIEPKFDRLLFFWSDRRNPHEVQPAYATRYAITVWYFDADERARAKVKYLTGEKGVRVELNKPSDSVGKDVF
# T1 sequence (Q9H6Z9 whole entry, looked up): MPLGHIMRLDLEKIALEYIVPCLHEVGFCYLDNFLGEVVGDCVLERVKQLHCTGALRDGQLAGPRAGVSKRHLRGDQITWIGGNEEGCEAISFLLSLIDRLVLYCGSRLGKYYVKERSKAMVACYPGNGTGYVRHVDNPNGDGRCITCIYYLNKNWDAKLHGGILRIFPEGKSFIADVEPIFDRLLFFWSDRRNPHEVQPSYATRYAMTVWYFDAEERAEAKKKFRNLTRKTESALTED
# T1 sequence (Q9NXG6 whole entry, looked up): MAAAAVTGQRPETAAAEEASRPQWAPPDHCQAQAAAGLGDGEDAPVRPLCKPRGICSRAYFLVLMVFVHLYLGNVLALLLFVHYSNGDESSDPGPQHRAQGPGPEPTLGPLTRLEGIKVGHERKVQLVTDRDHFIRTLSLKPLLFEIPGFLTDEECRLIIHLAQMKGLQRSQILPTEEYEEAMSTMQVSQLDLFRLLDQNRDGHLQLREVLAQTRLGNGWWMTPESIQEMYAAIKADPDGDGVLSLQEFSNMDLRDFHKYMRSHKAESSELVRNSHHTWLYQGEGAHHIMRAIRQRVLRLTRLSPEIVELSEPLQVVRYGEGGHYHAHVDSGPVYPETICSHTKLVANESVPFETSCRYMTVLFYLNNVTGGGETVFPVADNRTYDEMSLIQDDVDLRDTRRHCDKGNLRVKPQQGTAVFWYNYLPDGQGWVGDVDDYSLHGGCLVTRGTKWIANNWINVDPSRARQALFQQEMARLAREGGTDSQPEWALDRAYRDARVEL
# Method in brief: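 NIH-3T3 mouse cells stably carrying an EPO-HRE luciferase reporter (three HRE copies from the erythropoietin promoter) treated with compounds for 6 h. Cells then washed twice in PBS and lysed in Tris-phosphate pH 7.8 buffer with MgCl2, DTT, Triton X-100 and glycerol for 15 min at room temperature. Luciferase measured in the supernatant after centrifugation.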
# [2] = target: T1, Hypoxia-inducible factor prolyl hydroxylase; test: Inhibition of PHD (unknown origin) expressed in mouse NIH/3T3 cells harboring HRE-driven luciferase gene assessed as transactivation of HIF1alpha after 6 hrs by luciferase reporter gene assay relative to deferoxamine; type: cell-based
# Method in brief: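 Mouse NIH-3T3 cells with a stably transfected EPO-HRE luciferase reporter exposed to compounds for 6 h, then washed, lysed and read for luciferase in the cleared lysate. EC50 and intrinsic relative activity (IRA) were calculated relative to 150 μM deferoxamine as reference.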
# [3] = target: T1, Hypoxia-inducible factor prolyl hydroxylase; test: Inhibition of PHD in HEK293T cells assessed as increase in HIF1alpha expression at 1 to 10 uM after 3 hrs by Western blot analysis; type: cell-based
# Method in brief: (§1)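 HEK-293T cells treated for 3 h, with DFX (100 μM) as a reference. Cell lysates were made in Tris-HCl pH 7.5/NaCl/glycerol/NP-40 buffer with protease and phosphatase inhibitors. 30 μg protein was run on 10% SDS-PAGE, blotted to PVDF and probed for HIF-1α, PHD1, PHD2 and PHD3. Detection was by HRP secondary and chemiluminescence.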
# HEK-293T [4] = test: Effect on PHD2 expression in HEK293T cells at 1 to 10 uM after 3 hrs by Western blot analysis; type: ADME, cell-based; conditions: human; method in brief: as §1
# HEK-293T [5] = test: Effect on PHD1 expression in HEK293T cells at 1 to 10 uM after 3 hrs by Western blot analysis; type: ADME, cell-based; conditions: human; method in brief: as §1
# HEK-293T [6] = test: Effect on PHD3 expression in HEK293T cells at 1 to 10 uM after 3 hrs by Western blot analysis; type: ADME, cell-based; conditions: human; method in brief: as §1
# [7] = target: T1, Hypoxia-inducible factor prolyl hydroxylase; test: Inhibition of PHD in HEK293T cells assessed as increase in HIF1alpha expression at 10 uM after 15 to 180 mins by Western blot analysis; type: cell-based
# Method in brief: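 HEK-293T cells were stimulated over a time course and HIF-1α was followed by Western blot. Lysis was in NP-40 buffer with protease and phosphatase inhibitors. 30 μg protein was resolved on 10% SDS-PAGE, transferred to PVDF, and detected by HRP secondary and chemiluminescence.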
# [8] = target: T1, Hypoxia-inducible factor prolyl hydroxylase; test: Inhibition of PHD in HEK293T cells assessed as increase in HIF1alpha expression at 10 uM under hypoxic condition by Western blot analysis; type: cell-based
# Method in brief: (§2)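 HEK-293T cells were treated under hypoxia (1% O2) or normoxia, with or without compound. HIF-1α and PHD levels were read by Western blot: NP-40 lysis, 30 μg protein on 10% SDS-PAGE, PVDF transfer, HRP secondary and chemiluminescence.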
# HEK-293T [9] = test: Effect on PHD2 expression in HEK293T cells at 10 uM under hypoxic condition by Western blot analysis; type: ADME, cell-based; conditions: human; method in brief: as §2
# HEK-293T [10] = test: Effect on PHD2 expression in HEK293T cells at 10 uM under normoxic condition by Western blot analysis; type: ADME, cell-based; conditions: human; method in brief: as §2
# [11] = target: T1, Hypoxia-inducible factor prolyl hydroxylase; test: Inhibition of PHD in HEK293T cells assessed as increase in HIF1alpha expression at 10 uM under normoxic condition by Western blot analysis; type: cell-based; method in brief: as §2
# [12] = target: T1, Hypoxia-inducible factor prolyl hydroxylase; test: Inhibition of PHD in HEK293T cells assessed as increase in HIF1alpha expression at 1 to 10 uM after 6 hrs in presence of proteasome inhibitor MG132; type: cell-based
# Method in brief: (§3)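 HEK-293T cells were treated for 6 h in the presence of the proteasome inhibitor MG132. Hydroxylated HIF-1α and total HIF-1α were determined by immunoblot: 10% SDS-PAGE, PVDF transfer, HRP/chemiluminescence detection.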
# [13] = target: T1, Hypoxia-inducible factor prolyl hydroxylase; test: Inhibition of PHD in HEK293T cells assessed as reduction in HIF1alpha hydroxylation at 1 to 10 uM after 6 hrs in presence of proteasome inhibitor MG132; type: cell-based; method in brief: as §3
# [14] = target: T1, Hypoxia-inducible factor prolyl hydroxylase; test: Reversible inhibition of PHD (unknown origin) expressed in mouse NIH/3T3 cells harboring HRE-driven luciferase gene assessed as transactivation of HIF1alpha at 5 to 25 uM pretreated for 1 hr followed by compound washout and measured after 6 hrs by luciferase reporter gene assay; type: cell-based
# Method in brief: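 NIH-3T3-EPO-Luc cells stably carry an EPO-promoter 3×HRE-luciferase reporter. Cells were pretreated 1 h, then washed or not with PBS and incubated 6 h in complete medium. Lysis was in Tris-phosphate pH 7.8/MgCl2/DTT/Triton buffer and luciferase was read in the lysate. Data are fold induction over untreated cells, means ± SD, n = 3, one-way ANOVA with Tukey's test.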
# [15] = target: T1, Hypoxia-inducible factor prolyl hydroxylase; test: Inhibition of PHD (unknown origin) expressed in mouse NIH/3T3 cells harboring HRE-driven luciferase gene assessed as transactivation of HIF1alpha at 1 to 25 uM after 6 hrs in presence of 50 uM betulinic acid by luciferase reporter gene assay; type: cell-based
# Method in brief: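 NIH-3T3-EPO-Luc (3×HRE-luciferase) cells were preincubated 30 min with betulinic acid (50 μM), then treated with compound for 6 h. Cells were washed in PBS and lysed in Tris-phosphate pH 7.8 buffer, and luciferase was measured in the lysate. Data are fold induction over untreated cells, means ± SD, n = 3, one-way ANOVA with Tukey's test.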
EC50 [1] [µM],Intrinsic activity [2],SMILES,other results
11.4,0.15,CC1(C)CC[C@]2(C(=O)NO)CC[C@]3(C)C(=CC(=O)[C@@H]4[C@@]5(C)CC[C@H](O)C(C)(C)[C@@H]5CC[C@]43C)[C@@H]2C1,
2.4,0.34,C=C(C)[C@@H]1CC[C@]2(C(=O)NO)CC[C@]3(C)C(CC[C@@H]4[C@@]5(C)Cc6cn[nH]c6C(C)(C)[C@@H]5CC[C@]43C)[C@H]12 (some centres undefined),
3.8,0.43,"CC1(C)CCC2(C(=O)NO)CC[C@]3(C)C(=CC[C@@H]4[C@@]5(C)CC/C(=N\O)C(C)(C)[C@@H]5CC[C@]43C)[C@@H]2C1 (single isomer, unassigned)",
16.4,0.39,"CC1(C)CCC2(C(=O)NO)CC[C@]3(C)C(=CC[C@@H]4[C@@]5(C)CC[C@H](O)C(C)(C)[C@@H]5CC[C@]43C)[C@@H]2C1 (single isomer, unassigned)",
> 50,,C[C@H]1[C@H](C)CC[C@]2(C(=O)O)CC[C@]3(C)C(=CC[C@@H]4[C@@]5(C)CC[C@H](O)C(C)(C)[C@@H]5CC[C@]43C)[C@H]12 [URSOLIC ACID],
3.2,0.48,C=C(C)[C@@H]1CC[C@]2(C(=O)NO)CC[C@]3(C)C(CC[C@@H]4[C@@]5(C)CC=CC(C)(C)[C@@H]5CC[C@]43C)[C@H]12 (some centres undefined),
> 50,,CC1(C)CC[C@]2(C(=O)O)CC[C@]3(C)C(=CC[C@@H]4[C@@]5(C)CC[C@H](O)C(C)(C)[C@@H]5CC[C@]43C)[C@@H]2C1 [OLEANOLIC_ACID],
7.7,0.17,C[C@H]1[C@H](C)CC[C@]2(C(=O)NO)CC[C@]3(C)C(=CC[C@@H]4[C@@]5(C)CC[C@H](O)C(C)(C)[C@@H]5CC[C@]43C)[C@H]12,
7.5,1.19,C=C(C)[C@@H]1CC[C@]2(C)[C@H](CC=C3[C@@H]4CC(C)(C)CC[C@]4(C(=O)OC)CC[C@]32C)[C@@]1(C)CCC(=O)NO,
5.8,2.2,CC1(C)CC[C@]2(C(=O)NO)CC[C@]3(C)C(=CC[C@@H]4[C@@]5(C)CCC(=O)OC(C)(C)[C@@H]5CC[C@]43C)[C@@H]2C1,
> 50,,C=C(C)[C@@H]1CC[C@]2(C(=O)O)CC[C@]3(C)C(CC[C@@H]4[C@@]5(C)CC[C@H](OC(=O)CC(C)(C)C(=O)O)C(C)(C)[C@@H]5CC[C@]43C)[C@H]12 (some centres undefined),
8.9,0.1,C[C@H]1[C@H](C)CC[C@]2(C(=O)NO)CC[C@]3(C)C(=CC[C@@H]4[C@@]5(C)CC/C(=N\O)C(C)(C)[C@@H]5CC[C@]43C)[C@H]12,
> 50,,CC1(C)[C@@H](O)CC[C@]2(C)[C@H]3C(=O)C=C4[C@@H]5C[C@@](C)(C(=O)NO)CC[C@]5(C)CC[C@@]4(C)[C@]3(C)CC[C@@H]12,
6.8,0.31,C=C(C)[C@@H]1CC[C@]2(C(=O)NO)CC[C@]3(C)C(CC[C@@H]4[C@@]5(C)CC/C(=N\O)C(C)(C)[C@@H]5CC[C@]43C)[C@@H]12 (some centres undefined),
> 50,,CC1(C)CC[C@]2(C(=O)O)CC[C@]3(C)C(=CC[C@@H]4[C@@]5(C)C[C@@H](O)[C@H](O)C(C)(C)[C@@H]5CC[C@]43C)[C@@H]2C1 [MASLINIC ACID],
5,0.16,"CC1(C)CCC2(C(=O)NO)CC[C@]3(C)C(=CC[C@@H]4[C@@]5(C)CC=CC(C)(C)[C@@H]5CC[C@]43C)[C@@H]2C1 (single isomer, unassigned)",
> 50,,"CC1(C)CCC2(C(=O)O)CC[C@]3(C)C(=CC(=O)[C@@H]4[C@@]5(C)CC[C@H](O)C(C)(C)[C@@H]5CC[C@]43C)[C@@H]2C1 (single isomer, unassigned)",
7.1,0.1,CC1(C)CC[C@]2(C(=O)NO)CC[C@]3(C)C(=CC[C@@H]4[C@@]5(C)C[C@@H](O)[C@H](O)C(C)(C)[C@@H]5CC[C@]43C)[C@@H]2C1,
> 50,,CC1(C)[C@@H](O)CC[C@]2(C)[C@H]3C(=O)C=C4[C@@H]5C[C@@](C)(C(=O)O)CC[C@]5(C)CC[C@@]4(C)[C@]3(C)CC[C@@H]12 [ENOXOLONE],
2.6,0.55,C=C(C)[C@@H]1CC[C@]2(C(=O)NO)CC[C@]3(C)C(CC[C@@H]4[C@@]5(C)Cc6cnoc6C(C)(C)[C@@H]5CC[C@]43C)[C@H]12 (some centres undefined),

SMILES,EC50 [1] [µM],Intrinsic activity [2],other results
C=C(C)[C@@H]1CC[C@]2(C(=O)NO)CC[C@]3(C)C(CC[C@@H]4[C@@]5(C)CC[C@H](O)C(C)(C)[C@@H]5CC[C@]43C)[C@@H]12 (some centres undefined),4.8,0.36,inhibition [3]: Active; Activity (HEK-293T [4]): Non-Toxic; Activity (HEK-293T [5]): Non-Toxic; Activity (HEK-293T [6]): Non-Toxic; inhibition [7]: Active; inhibition [8]: Active; Activity (HEK-293T [9]): Non-Toxic; Activity (HEK-293T [10]): Non-Toxic; inhibition [11]: Active; inhibition [12]: Active; inhibition [13]: Active; inhibition [14]: Active; inhibition [15]: inactive
C=C(C)[C@@H]1CC[C@]2(C(=O)O)CC[C@]3(C)[C@H](CC[C@@H]4[C@@]5(C)CC[C@H](O)C(C)(C)[C@@H]5CC[C@]43C)[C@@H]12 [BETULINIC ACID],> 50,,
